From ChEMBL document CHEMBL3774311, “Synthesis and in vitro antitumour activity of tiazofurin analogues with nitrogen functionalities at the C-2' position” (Eur J Med Chem, 2016)

Key:
[1] = tested on: K562; experiment: Induction of specific necrosis in human K562 cells after 72 hrs by annexin V-FITC/propidium iodide staining based flow cytometry; format: functional; set-up: concentration or dose not given beside the values
Outline: (§1)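 K562 cells treated 24 or 72 h, double-stained with Annexin V-FITC/PI and analysed by flow cytometry to give percentages of live, apoptotic and necrotic cells; apoptotic and necrotic responses expressed as specific apoptosis or specific necrosis (%).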

[2] = tested on: MCF7; experiment: Antiproliferative activity against human MCF7 cells after 72 hrs by MTT assay; format: functional, cell-based; conditions: MCF7, 72 h
Outline: (§2)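 Human tumour lines and MRC-5 foetal lung fibroblasts (normal-cell comparator) exposed to compounds for 72 h; viability read by standard MTT assay. IC50 taken as concentration inhibiting growth by 50% versus untreated control; means of three independent experiments, coefficients of variation under 10%.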

[3] = tested on: K562; experiment: Induction of apoptosis in human K562 cells assessed as early apoptotic cells after 72 hrs by annexin V-FITC/propidium iodide staining based flow cytometry (reference value: 3.22%); format: functional; outline: as §1
[4] = tested on: K562; experiment: Induction of apoptosis in human K562 cells assessed as living cells after 72 hrs by annexin V-FITC/propidium iodide staining based flow cytometry (reference value: 84.31%); format: functional; outline: as §1
[5] = tested on: K562; experiment: Antiproliferative activity against human K562 cells after 72 hrs by MTT assay; format: functional, cell-based; outline: as §2
[6] = tested on: HeLa; experiment: Antiproliferative activity against human HeLa cells after 72 hrs by MTT assay; format: functional, cell-based; outline: as §2
[7] = tested on: K562; experiment: Induction of apoptosis in human K562 cells assessed as necrotic cells after 24 hrs by annexin V-FITC/propidium iodide staining based flow cytometry (reference value: 1.50%); format: functional; outline: as §1
[8] = tested on: HT-29; experiment: Antiproliferative activity against human HT-29 cells after 72 hrs by MTT assay; format: functional, cell-based; conditions: HT-29, 72 h; outline: as §2
[9] = tested on: K562; experiment: Induction of cell cycle arrest in human K562 cells assessed as accumulation at G2/M phase after 24 hrs by propidium iodide staining-based flow cytometry (reference value: 14.29%); format: functional
Outline: (§3)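 Exponentially growing K562 cells treated 24 or 72 h; cells stained with propidium iodide and cell-cycle distribution (sub-G1, G0/G1, S, G2/M, %) measured by flow cytometry; untreated cells as control.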

[10] = tested on: K562; experiment: Induction of apoptosis in human K562 cells assessed as early apoptotic cells after 24 hrs by annexin V-FITC/propidium iodide staining based flow cytometry (reference value: 8.09%); format: functional; outline: as §1
[11] = tested on: K562; experiment: Induction of apoptosis in human K562 cells assessed as late apoptotic cells after 72 hrs by annexin V-FITC/propidium iodide staining based flow cytometry (reference value: 5.24%); format: functional; outline: as §1
[12] = tested on: K562; experiment: Induction of cell cycle arrest in human K562 cells assessed as accumulation at Sub-G1 phase after 72 hrs by propidium iodide staining-based flow cytometry (reference value: 3.04%); format: functional; outline: as §3
[13] = tested on: K562; experiment: Induction of specific necrosis in human K562 cells after 24 hrs by annexin V-FITC/propidium iodide staining based flow cytometry; format: functional; set-up: concentration or dose not given beside the values; outline: as §1
[14] = tested on: K562; experiment: Induction of cell cycle arrest in human K562 cells assessed as accumulation at S phase after 72 hrs by propidium iodide staining-based flow cytometry (reference value: 35.73%); format: functional; outline: as §3
[15] = tested on: MRC5; experiment: Cytotoxicity against human MRC5 cells after 72 hrs by MTT assay; format: cell-based; conditions: MRC5, 72 h; outline: as §2
[16] = tested on: K562; experiment: Induction of cell cycle arrest in human K562 cells assessed as accumulation at Sub-G1 phase after 24 hrs by propidium iodide staining-based flow cytometry (reference value: 1.05%); format: functional; outline: as §3
[17] = Antiproliferative activity against human HL60 cells after 72 hrs by MTT assay; format: functional, cell-based, HL-60; outline: as §2
[18] = tested on: Raji; experiment: Antiproliferative activity against human Raji cells after 72 hrs by MTT assay; format: functional, cell-based; outline: as §2
[19] = tested on: K562; experiment: Induction of apoptosis in human K562 cells assessed as living cells after 24 hrs by annexin V-FITC/propidium iodide staining based flow cytometry (reference value: 85.85%); format: functional; outline: as §1
[20] = tested on: K562; experiment: Induction of specific apoptosis in human K562 cells after 72 hrs by annexin V-FITC/propidium iodide staining based flow cytometry; format: functional; set-up: concentration or dose not given beside the values; outline: as §1
[21] = tested on: K562; experiment: Induction of apoptosis in human K562 cells assessed as Bax protein level after 24 hrs by Western blotting method (reference value: 16.13%); format: functional
[22] = tested on: K562; experiment: Induction of specific apoptosis in human K562 cells after 24 hrs by annexin V-FITC/propidium iodide staining based flow cytometry; format: functional; set-up: concentration or dose not given beside the values; outline: as §1
[23] = tested on: K562; experiment: Induction of apoptosis in human K562 cells assessed as cleaved PARP level after 72 hrs by Western blotting method (reference value: 18.36%); format: functional
[24] = tested on: K562; experiment: Induction of apoptosis in human K562 cells assessed as necrotic cells after 72 hrs by annexin V-FITC/propidium iodide staining based flow cytometry (reference value: 7.23%); format: functional; outline: as §1
[25] = tested on: K562; experiment: Induction of apoptosis in human K562 cells assessed as cleaved PARP level after 24 hrs by Western blotting method (reference value: 36.17%); format: functional
[26] = tested on: Jurkat; experiment: Antiproliferative activity against human Jurkat cells after 72 hrs by MTT assay; format: functional, cell-based; outline: as §2
[27] = tested on: K562; experiment: Induction of apoptosis in human K562 cells assessed as Bcl2 protein level after 24 hrs by Western blotting method (reference value: 22.81%); format: functional
[28] = tested on: K562; experiment: Induction of cell cycle arrest in human K562 cells assessed as accumulation at G0/G1 phase after 72 hrs by propidium iodide staining-based flow cytometry (reference value: 45.92%); format: functional; outline: as §3
[29] = tested on: K562; experiment: Induction of cell cycle arrest in human K562 cells assessed as accumulation at G0/G1 phase after 24 hrs by propidium iodide staining-based flow cytometry (reference value: 36.28%); format: functional; outline: as §3
[30] = tested on: K562; experiment: Induction of apoptosis in human K562 cells assessed as caspase 3 level after 72 hrs by Western blotting method (reference value: 17.05%); format: functional
[31] = tested on: K562; experiment: Induction of apoptosis in human K562 cells assessed as Bcl2 protein level after 72 hrs by Western blotting method (reference value: 7.90%); format: functional
[32] = tested on: K562; experiment: Induction of cell cycle arrest in human K562 cells assessed as accumulation at G2/M phase after 72 hrs by propidium iodide staining-based flow cytometry (reference value: 15.31%); format: functional; outline: as §3
[33] = tested on: K562; experiment: Induction of apoptosis in human K562 cells assessed as late apoptotic cells after 24 hrs by annexin V-FITC/propidium iodide staining based flow cytometry (reference value: 4.58%); format: functional; outline: as §1
[34] = tested on: K562; experiment: Induction of apoptosis in human K562 cells assessed as caspase 3 level after 24 hrs by Western blotting method (reference value: 42.77%); format: functional
[35] = tested on: K562; experiment: Induction of apoptosis in human K562 cells assessed as Bax protein level after 72 hrs by Western blotting method (reference value: 32.81%); format: functional
[36] = tested on: K562; experiment: Induction of cell cycle arrest in human K562 cells assessed as accumulation at S phase after 24 hrs by propidium iodide staining-based flow cytometry (reference value: 48.38%); format: functional; outline: as §3

| SMILES | Activity [1] | Activity [3] | Activity [4] | Activity [7] | Activity [9] | Activity [10] | Activity [11] | Activity [12] | Activity [13] | Activity [14] | Activity [16] | Activity [19] | Activity [20] | Activity [21] | Activity [22] | Activity [23] | Activity [24] | Activity [25] | Activity [27] | Activity [28] | further results |
| --- | --- | --- | --- | --- | --- | --- | --- | --- | --- | --- | --- | --- | --- | --- | --- | --- | --- | --- | --- | --- | --- |
| NC(=O)c1csc([C@@H]2O[C@H](CO)[C@@H](O)[C@H]2N)n1 | 7.11% | 22.56% | 2.92% | 6.48% | 20.06% | 12.02% | 66.51% | 13.52% | 4.97% | 34.08% | 1.4% | 71.33% | 33.39% | 3.52% | 17.57% | 11.32% | 8.02% | 10.01% | 9.06% | 40.24% | IC50 [2]: > 100000 nM; IC50 ([5]; k562): 510 nM; IC50 ([6]; hela): 150 nM; IC50 [8]: > 100000 nM; IC50 [15]: > 100000 nM; IC50 ([17]; hl-60): 12200 nM; IC50 ([18]; raji): 2590 nM; IC50 [26]: > 100000 nM; Activity [29]: 32.21%; Activity [30]: 38.2%; Activity [31]: 3.21%; Activity [32]: 12.16%; Activity [33]: 10.18%; Activity [34]: 22.07%; Activity [35]: 112.54%; Activity [36]: 46.33% |
| NC(=O)c1csc([C@@H]2O[C@H](CO)[C@@H](O)[C@H]2O)n1 [TIAZOFURIN] | 10.71% | 29.42% | 41.24% | 5.27% | 7.55% | 3.79% | 15.58% | 24.99% | 3.76% | 33.62% | 2.22% | 79.36% | 13.71% | 37.25% | -0.34% | 44.51% | 13.76% | 57.93% | 16.16% | 35.66% | IC50 [2]: 1780 nM; IC50 ([5]; Homo sapiens, K562, 72 h): 1890 nM; IC50 ([17]; Homo sapiens, HL-60, 72 h): 190 nM; Activity [29]: 37.08%; Activity [30]: 15.38%; Activity [31]: 27.2%; Activity [32]: 5.74%; Activity [33]: 11.58%; Activity [34]: 47.68%; Activity [35]: 111.01%; Activity [36]: 53.16% |
| [N-]=[N+]=N[C@@H]1[C@H](O)[C@@H](CO)O[C@H]1c1nc(C(N)=O)cs1 | 5.33% | 16.67% | 3% | 0.69% | 11.6% | 10.94% | 74.34% | 10.9% | -0.82% | 35.04% | 2.93% | 83.58% | 38.06% | 12.4% | 10.73% | 70.23% | 5.99% | 103.8% | 31.53% | 42.24% | IC50 [2]: 4 nM; IC50 ([5]; Homo sapiens, K562, 72 h): 310 nM; IC50 ([6]; Homo sapiens, HeLa, 72 h): 4080 nM; IC50 [8]: > 100000 nM; IC50 [15]: > 100000 nM; IC50 ([17]; Homo sapiens, HL-60, 72 h): > 100000 nM; IC50 ([18]; Homo sapiens, Raji, 72 h): > 100000 nM; IC50 [26]: > 100000 nM; Activity [29]: 42.67%; Activity [30]: 34.23%; Activity [31]: 17.3%; Activity [32]: 11.82%; Activity [33]: 4.8%; Activity [34]: 47.06%; Activity [35]: 85.6%; Activity [36]: 42.8% |
| Cl.NC(=O)c1csc([C@@H]2O[C@H](CO)[C@@H](O)[C@H]2N)n1 | 6.22% | 22.33% | 4.53% | 5.11% | 15.16% | 8.99% | 66.3% | 11.13% | 3.6% | 33.29% | 2.61% | 78.24% | 30.26% | 2.16% | 10.71% | 24.41% | 6.88% | 66.48% | 16.22% | 44.32% | IC50 ([5]; k562): > 100000 nM; IC50 ([6]; hela): > 100000 nM; IC50 ([17]; hl-60): 20 nM; IC50 ([18]; raji): 9280 nM; Activity [29]: 35.02%; Activity [30]: 11.52%; Activity [31]: 14.5%; Activity [32]: 11.26%; Activity [33]: 7.67%; Activity [34]: 16.6%; Activity [35]: 81.99%; Activity [36]: 47.22% |
